Reference: publication PMC7201918 (The Journal of Experimental Medicine, 2020)

Key:
[1] = system: GM-CSF (Csf2fl/fl:R26CreERT2 mice); test: EAE with tamoxifen-induced GM-CSF deletion; type: in vivo, mouse; conditions: tamoxifen by oral gavage after EAE onset in Csf2fl/fl:R26CreERT2 mice; n = 12 mice
[2] = system: WT mouse BM neutrophils; test: SOCS mRNA expression by real-time PCR in BM neutrophils; type: cell-based; conditions: purified mouse BM neutrophils, 100 ng/ml GM-CSF, later time points
[3] = system: human blood neutrophils and monocytes; test: Immunoblotting of pSTAT5 and CIS in human blood neutrophils and monocytes; type: cell-based; conditions: GM-CSF stimulation
How it was run: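 Blood neutrophils and monocytes from healthy human donors were treated with GM-CSF. pSTAT5, CIS and β-actin were immunoblotted from RIPA lysates (protease and phosphatase inhibitors, BCA-normalized) run on 4–12% Bis-Tris gels and detected by chemiluminescence. One experiment representative of three.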

[4] = system: CIS−/− BM neutrophils; test: Immunoblot of JAK-STAT/MAPK/Akt phosphorylation in WT or CIS−/− BM neutrophils; type: cell-based, mouse
How it was run: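 Ly6G-selected bone marrow neutrophils (≥95% pure) were primed with GM-CSF (100 ng/ml) for 3 h, washed, and held in cytokine-free medium for various times. Cells were lysed in RIPA buffer containing protease and phosphatase inhibitors, and loading was normalized by BCA assay. Lysates were separated on 4–12% Bis-Tris gels, transferred to PVDF, and detected by chemiluminescence. One of three independent experiments.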

[5] = system: CD131 (GM-CSFRβ) on BM neutrophils; test: Flow-cytometric analysis of CD131; type: cell-based, mouse; conditions: CIS−/− compared with WT neutrophils from 50:50 chimeric mice; n = 4 mice
How it was run: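 Surface CD131 was measured by flow cytometry on bone marrow neutrophils from WT:CIS−/− (50:50) chimeric mice. Cells were analysed naive (t0) and after stimulation with recombinant G-CSF or GM-CSF (100 ng/ml). n = 4 mice pooled from two independent experiments.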

[6] = system: WT or CIS−/− BM neutrophils; type: cell-based, mouse; conditions: for cleaved caspase-3 induction upon cytokine withdrawal: G-CSF: WT and CIS−/− neutrophils, GM-CSF: CIS−/− relative to WT; for Mcl-1 expression: WT and CIS−/− neutrophils, G-CSF or GM-CSF preconditioning
How it was run: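 Purified bone marrow neutrophils were exposed to recombinant G-CSF or GM-CSF (100 ng/ml) for 3 h, then replenished with cytokine-free medium for the indicated times. RIPA lysates with protease and phosphatase inhibitors were BCA-normalized. They were resolved on 4–12% Bis-Tris gels, blotted to PVDF, and developed by HRP chemiluminescence.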

[7] = system: BM neutrophils from WT and CIS−/− mice; test: CXCL2 and CCL3 secretion by BM neutrophils; type: cell-based, mouse; conditions: CIS−/− vs WT neutrophils, GM-CSF for 24 h; n = 3 mice
[8] = system: CCRL2 on BM neutrophils; test: Flow-cytometric analysis of CCRL2 surface expression on BM neutrophils; type: cell-based, mouse; conditions: CIS−/− vs WT neutrophils; n = 3 mice
[9] = system: BM monocytes from WT and CIS−/− mice; test: Differentiation of BM monocytes into CD11c+ GM-Macs; type: cell-based, mouse; conditions: CIS-deficient relative to WT monocytes; n = 4 mice
How it was run: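 Monocytes were purified from bone marrow by anti-CD115 magnetic positive selection (>95% purity). They were cultured with recombinant GM-CSF at 100 ng/ml in RPMI 1640 with antibiotics and 10% heat-inactivated FCS for the indicated times. The frequency of CD11c+ GM-Macs was determined by flow cytometry. n = 4 mice pooled from two independent experiments.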

[10] = system: BM monocytes from WT and CIS−/− mice; test: Chemokine; type: cell-based, mouse; conditions: 8 h after GM-CSF stimulation, n = 3 mice
How it was run: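 Bone marrow monocytes from WT and CIS−/− mice were isolated by anti-CD115-biotin/anti-biotin microbead positive selection (>95% purity). They were stimulated with recombinant GM-CSF at 100 ng/ml for 8 h in RPMI 1640 with antibiotics and 10% heat-inactivated FCS. Ccl17 and Ccl22 mRNA was measured by real-time PCR, normalized to Gapdh. n = 3 mice, one experiment.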

[11] = system: WT and CIS−/− BM neutrophils; test: RNASeq of BM neutrophils after GM-CSF stimulation; type: cell-based, mouse; conditions: GM-CSF 100 ng/ml
How it was run: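 Neutrophils were FACS-sorted from WT and CIS−/− bone marrow (PI– CD3– CD19– CD115– CD11b+ Ly6G+; 99–100% purity). They were left unstimulated or stimulated with recombinant GM-CSF at 100 ng/ml for 4 h and 24 h. RNA libraries underwent single-end 75 bp sequencing on a NextSeq 500 (~20 million reads per sample), and reads were quality-checked with fastqc.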

[12] = system: WT and CIS−/− BM eosinophils; test: Generation of eosinophils from BM cells in IL-5; type: cell-based, mouse; conditions: IL-5 for 3 d, n = 3 mice
[13] = system: eosinophils; conditions: ref Burnham et al., 2013; Matsumoto et al., 1997; Yoshimura et al., 1995; cited from earlier work
[14] = system: IL-18; conditions: cited from earlier work
[15] = system: synovial cell cultures; conditions: exogenous IL-18, synovial cell cultures; ref Gracie et al., 1999; cited from earlier work

## CC/C(=C(\c1ccccc1)c1ccc(OCCN(C)C)cc1)c1ccccc1 [tamoxifen]
[1]
  progression of EAE: inhibited the progression of EAE

## GM-CSF: recombinant GM-CSF (100 ng/ml)
[2]
  persistence of SOCS mRNA induction: only Cish mRNA levels were sustained at later time points
[3]
  CIS induction and STAT5 phosphorylation: CIS induction and STAT5 phosphorylation
[4]; CIS−/− vs WT neutrophils, 100 ng/ml GM-CSF, 2 h after stimulation
  STAT5 activation, later time points: prolonged expression of STAT5 activation at later time points
[4]; GM-CSF-primed (3 h) then washed CIS−/− neutrophils
  JAK2-STAT5 activation after cytokine withdrawal: Extended JAK2-STAT5 activation
[4]; GM-CSF-primed (3 h) then washed, WT vs CIS−/− neutrophils
  STAT3 and Akt dephosphorylation after cytokine withdrawal: kinetics of STAT3 and Akt dephosphorylation were similar
[4]; GM-CSF-primed then washed CIS−/− neutrophils
  p38 MAPK and SAPK/JNK activation after cytokine withdrawal: prolonged activation of p38 MAPK and SAPK/JNK
[5]
  cell surface GM-CSFRβ expression after stimulation: higher cell surface GM-CSFRβ expression
[6]; BM neutrophils
  A1/Bfl-1 induction: selectively induced the pro-survival protein A1/Bfl-1
[6]; CIS−/− neutrophils upon GM-CSF withdrawal
  A1/Bfl-1 level upon cytokine withdrawal: sustained for a longer period
[6]
  cleaved caspase-3 induction upon cytokine withdrawal: delayed induction of cleaved caspase-3
  Mcl-1 expression: no difference in the expression of prosurvival Mcl-1 protein
[7]
  CXCL2 and CCL3 secretion: secreted higher levels of CXCL2 and CCL3 chemokines
[8]
  cell surface CCRL2 expression: enhanced cell surface CCRL2 expression
[9]
  differentiation into GM-Macs: accelerated differentiation into GM-Macs
[10]
  chemokine production by monocytes: produced higher levels of chemokines
[11]; CIS−/− neutrophils, 24 h
  gene expression change, 24 h: extensive transcriptional changes
[11]; CIS−/− vs WT neutrophils, 4 h
  gene expression change, 4 h: little difference in gene expression

## IL-5: cytokine signaling through the common β chain
[12]
  eosinophil numbers: greater numbers
[13]
  Cish expression in eosinophils: can induce Cish expression

## IL-18: IL-1 family member; exogenous IL-18
[14]; ref Gracie et al., 1999
  effect on CIA, exogenous IL-18: prime CIA
[15]
  secretion of GM-CSF (along with nitric oxide, TNF, and IFN-γ): promote the secretion of GM-CSF

B1: G-CSF: recombinant G-CSF (100 ng/ml) (protein, UniProt P09919 31-207, looked up)
Granulocyte …: TPLGPASSLPQSFLLKCLEQVRKIQGDGAALQEKLVSECATYKLCHPEELVLLGHSLGIPWAPLSSCPSQALQLAGCLSQLHSGLFLYQGLLQALEGISPELGPTLDTLQLDVADFATTIWQQMEELGMAPALQPTQGAMPAFASAFQRRAGGVLVASHLQSFLEVSYRVLRHLAQP
[5]
  cell surface GM-CSFRβ expression after stimulation: no such difference
[6]
  cleaved caspase-3 induction upon cytokine withdrawal: rapid induction of cleaved caspase-3
  Mcl-1 expression: no difference in the expression of prosurvival Mcl-1 protein

B2: IL-18–binding protein: endogenous inhibitor of IL-18 (protein, UniProt O95998 31-194, looked up)
Interleukin-18-binding protein: TPVSQTTTAATASVRSTKDPCPSQPPVFPAAKQCPALEVTWPEVEVPLNGTLSLSCVACSRFPNFSILYWLGNGSFIEHLPGRLWEGSTSRERGSTGTQLCKALVLEQLTPALHSTNFSCVLVDPEQVVQRHVVLAQLWAGLRATLPPTQEALPSSHSSPQQQG
[14]; ref Plater-Zyberk et al., 2001
  effect on CIA, IL-18 inhibition: alleviation of CIA
